The term inhibition denotes the drop in the measured response relative to a control, in per cent.

Series [1] concerns Saccharomyces cerevisiae. Nature of the series: Growth inhibition of Saccharomyces cerevisiae BY4742 harboring gcn5delta mutant at 0.2 mM after 48 hrs. The class given is functional, organism-based. An outline of the steps: (§1)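 Spot assay on S. cerevisiae. Wild type (S288c or BY4742) and isogenic HAT deletion strains were used: gcn5Δ, elp3Δ and sas2Δ in S288c; gcn5Δ and rtt109Δ in BY4742. Growth was scored against wild type after 48 h at 28 °C.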

Series [2] relates to Saccharomyces cerevisiae. Nature of the series: Growth inhibition of Saccharomyces cerevisiae S288c harboring gcn5delta mutant at 0.2 mM after 48 hrs. The class given is functional, organism-based. In outline:
as §1

For series [3], the system named is Saccharomyces cerevisiae. Briefly: Reduction of growth of Saccharomyces cerevisiae harboring gcn5delta mutant at 0.2 mM after 48 hrs. The class given is functional, organism-based. An outline of the steps:
as §1

Series [4] relates to Saccharomyces cerevisiae. Nature of the series: Reduction of wild type Saccharomyces cerevisiae growth at 0.2 mM after 48 hrs. The class given is functional, organism-based. In outline: as §1
For series [5], the system named is Saccharomyces cerevisiae. Nature of the series: Growth inhibition of Saccharomyces cerevisiae S288c harboring sas2delta mutant at 0.5 mM after 48 hrs. The class given is functional, organism-based. In outline:
as §1

The subject of series [6] is Saccharomyces cerevisiae. Briefly: Growth inhibition of Saccharomyces cerevisiae BY4742 harboring rtt109delta mutant at 0.5 mM after 48 hrs. The class given is functional, organism-based. An outline of the steps:
as §1

The subject of series [7] is Saccharomyces cerevisiae. Briefly: Growth inhibition of Saccharomyces cerevisiae S288c harboring elp3delta mutant at 0.5 mM after 48 hrs. The class given is functional, organism-based. An outline of the steps:
as §1

Series [8] deals with Saccharomyces cerevisiae. Briefly: Growth inhibition of Saccharomyces cerevisiae BY4742 harboring gcn5delta mutant at 0.5 mM after 48 hrs. The class given is functional, organism-based. An outline of the steps: as §1
In series [9] the test system is Saccharomyces cerevisiae. Briefly: Growth inhibition of Saccharomyces cerevisiae S288c harboring gcn5delta mutant at 0.5 mM after 48 hrs. The class given is functional, organism-based. In outline: as §1
Series [10] relates to Saccharomyces cerevisiae. Briefly: Reduction of growth of Saccharomyces cerevisiae harboring gcn5delta mutant at 0.5 mM after 48 hrs. The class given is functional, organism-based. In outline: as §1
Series [11] concerns Saccharomyces cerevisiae. Nature of the series: Reduction of wild type Saccharomyces cerevisiae growth at 0.5 mM after 48 hrs. The class given is functional, organism-based. An outline of the steps:
as §1

Series [12] concerns Saccharomyces cerevisiae. Nature of the series: Reduction of growth of Saccharomyces cerevisiae harboring gcn5delta mutant at 1 mM after 48 hrs. The class given is functional, organism-based. An outline of the steps: as §1
Series [13] concerns Saccharomyces cerevisiae. Nature of the series: Reduction of wild type Saccharomyces cerevisiae growth at 1 mM after 48 hrs. The class given is functional, organism-based. An outline of the steps:
as §1

A short description of series [14]: Cytotoxicity against human BE-SK-N-BE(2) cells assessed as cell viability at 100 uM after 48 to 72 hrs by trypan blue exclusion assay. The class given is cell-based. Particulars: read-out: Activity. An outline of the steps: (§2)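 Trypan blue exclusion on HeLa, U87 glioblastoma and BE-SK-N-BE(2) neuroblastoma cells. Compound added at final 50 and 100 µM and incubated 48 or 72 h at 37 °C, then cells collected and counted. About 1.5 × 10⁵ cells counted per point. Viability given as mean percentage of viable/dead cells relative to untreated controls.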

Series [15] deals with HeLa. Briefly: Cytotoxicity against human HeLa cells assessed as cell viability at 50 to 100 uM after 48 to 72 hrs by trypan blue exclusion assay. The class given is cell-based. An outline of the steps:
as §2

The nature of series [16]: Cytotoxicity against human U87 cells assessed as cell viability at 50 to 100 uM after 48 to 72 hrs by trypan blue exclusion assay. The class given is cell-based. The conditions noted are these: u-87mg atcc. An outline of the steps: as §2
The species entered for series [17] is Homo sapiens. Nature of the series: Inhibition of histone acetyltransferase in human BE-SK-N-BE(2) cells assessed as AcH3 and H3AcK18 level after 72 hrs by Western blotting. The class given is cell-based. In outline:
(§3)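 HeLa, U87 and BE-SK-N-BE(2) cells incubated with compound at 50 or 100 µM for 48 or 72 h. Total lysates in 2× Laemmli buffer, boiled 10 min, run on 15% SDS-PAGE and blotted. Probed for acetyl-H3 and H3K18ac, with GAPDH as constitutive control.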
(In general: In western blotting, separated proteins are transferred to a membrane and probed.)

Series [18] deals with U-87MG ATCC. Briefly: Inhibition of histone acetyltransferase in human U87 cells assessed as AcH3 and H3AcK18 level after 72 hrs by Western blotting. The class given is cell-based. An outline of the steps: as §3
Series [19] deals with HeLa. Briefly: Inhibition of histone acetyltransferase in human HeLa cells assessed as AcH3 and H3AcK18 level after 72 hrs by Western blotting. The class given is cell-based. An outline of the steps: as §3
Series [20] is filed under the species Homo sapiens. Nature of the series: Inhibition of histone acetyltransferase in human BE-SK-N-BE(2) cells assessed as AcH3 and H3AcK18 level after 48 to 72 hrs by Western blotting. The class given is cell-based. An outline of the steps: as §3
Series [21] has as its system U-87MG ATCC. Briefly: Inhibition of histone acetyltransferase in human U87 cells assessed as AcH3 and H3AcK18 level after 48 to 72 hrs by Western blotting. The class given is cell-based. In outline: as §3
Series [22] has as its system HeLa. Nature of the series: Inhibition of histone acetyltransferase in human HeLa cells assessed as AcH3 and H3AcK18 level after 48 to 72 hrs by Western blotting. The class given is cell-based. An outline of the steps:
as §3

The target in series [23] is Histone acetyltransferase p300 (Homo sapiens) (UniProt Q09472). Briefly: Inhibition of human recombinant histone acetyltransferase p300 assessed as acetylation of histone H3 at 0.6 mM. In outline: (§4)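 Fluorescent in vitro HAT kit assay. Human recombinant HAT catalytic domains (Gcn5, p300, PCAF) were incubated with acetyl-CoA and histone H3 substrate, with inhibitor at 0.15, 0.3 and 0.6 mM. Anacardic acid at 15 µM served as reference. Residual activity measured relative to untreated control. Each reaction run three times, standard errors given.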

Series [24] deals with Histone acetyltransferase KAT2B (Homo sapiens) (UniProt Q92831). Nature of the series: Inhibition of human recombinant histone acetyltransferase PCAF assessed as acetylation of histone H3 at 0.15 to 0.6 mM. In outline:
as §4

In series [25] the target is T1, Histone acetyltransferase SAS2 (Saccharomyces cerevisiae (strain ATCC 204508 / S288c) (Baker's yeast)) (UniProt P40963).
T1 sequence (whole entry): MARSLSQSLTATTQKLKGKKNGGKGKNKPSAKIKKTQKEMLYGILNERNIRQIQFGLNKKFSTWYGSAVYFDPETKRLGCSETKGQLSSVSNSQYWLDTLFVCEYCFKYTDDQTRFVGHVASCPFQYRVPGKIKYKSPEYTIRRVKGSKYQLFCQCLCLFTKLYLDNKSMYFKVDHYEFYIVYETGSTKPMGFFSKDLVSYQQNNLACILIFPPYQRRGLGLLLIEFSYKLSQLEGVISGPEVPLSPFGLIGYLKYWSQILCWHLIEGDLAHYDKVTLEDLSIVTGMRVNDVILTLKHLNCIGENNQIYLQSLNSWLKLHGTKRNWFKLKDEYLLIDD
Nature of the series: Inhibition of Saccharomyces cerevisiae S288c histone acetyltransferase assessed as acetylation of histone H4 at 0.6 to 0.8 mM by Western blotting. An outline of the steps:
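S288c wild-type yeast grown at 28 °C in YPD with 1% DMSO, plus compound at 0.6 or 0.8 mM. Total protein extracts boiled in Laemmli buffer, run on 15% SDS-PAGE and blotted. Probed for pan-acetylated H3 and H4, with unmodified H3 and ADA2 as loading standards. Acetylation normalized to ADA2. Triplicate experiments, SD reported.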

Series [26] deals with Saccharomyces cerevisiae. Nature of the series: Growth inhibition of Saccharomyces cerevisiae BY4742 harboring gcn5delta mutant after 48 hrs. The class given is functional, organism-based. An outline of the steps: as §1
The subject of series [27] is Saccharomyces cerevisiae. Nature of the series: Growth inhibition of Saccharomyces cerevisiae S288c harboring gcn5delta mutant after 48 hrs. The class given is functional, organism-based. An outline of the steps:
as §1

Series [28] deals with Histone acetyltransferase GCN5 (Saccharomyces cerevisiae) (UniProt Q03330). Nature of the series: Inhibition of Saccharomyces cerevisiae S288c histone acetyltransferase assessed as acetylation of histone H3 at 0.6 to 0.8 mM by Western blotting.
Series [29] relates to Saccharomyces cerevisiae. Briefly: Growth inhibition of Saccharomyces cerevisiae BY4742 harboring rtt109delta mutant at 0.75 mM after 48 hrs. The class given is functional, organism-based. In outline: as §1
Series [30] has as its system Saccharomyces cerevisiae. Nature of the series: Growth inhibition of Saccharomyces cerevisiae S288c harboring sas2delta mutant at 0.75 mM after 48 hrs. The class given is functional, organism-based. In outline: as §1
The test system of series [31] is Saccharomyces cerevisiae. Nature of the series: Growth inhibition of Saccharomyces cerevisiae S288c harboring elp3delta mutant at 0.75 mM after 48 hrs. The class given is functional, organism-based. An outline of the steps: as §1
The test system of series [32] is Saccharomyces cerevisiae. Nature of the series: Growth inhibition of Saccharomyces cerevisiae BY4742 harboring gcn5delta mutant at 0.75 mM after 48 hrs. The class given is functional, organism-based. An outline of the steps: as §1
Series [33] concerns Saccharomyces cerevisiae. Briefly: Growth inhibition of Saccharomyces cerevisiae S288c harboring gcn5delta mutant at 0.75 mM after 48 hrs. The class given is functional, organism-based. An outline of the steps:
as §1

Structures are written as SMILES. Calls of active or inactive are those of the source. No cut-off for these calls is given here.

Sequence of Histone acetyltransferase KAT2B (Homo sapiens) (Q92831 whole entry, looked up): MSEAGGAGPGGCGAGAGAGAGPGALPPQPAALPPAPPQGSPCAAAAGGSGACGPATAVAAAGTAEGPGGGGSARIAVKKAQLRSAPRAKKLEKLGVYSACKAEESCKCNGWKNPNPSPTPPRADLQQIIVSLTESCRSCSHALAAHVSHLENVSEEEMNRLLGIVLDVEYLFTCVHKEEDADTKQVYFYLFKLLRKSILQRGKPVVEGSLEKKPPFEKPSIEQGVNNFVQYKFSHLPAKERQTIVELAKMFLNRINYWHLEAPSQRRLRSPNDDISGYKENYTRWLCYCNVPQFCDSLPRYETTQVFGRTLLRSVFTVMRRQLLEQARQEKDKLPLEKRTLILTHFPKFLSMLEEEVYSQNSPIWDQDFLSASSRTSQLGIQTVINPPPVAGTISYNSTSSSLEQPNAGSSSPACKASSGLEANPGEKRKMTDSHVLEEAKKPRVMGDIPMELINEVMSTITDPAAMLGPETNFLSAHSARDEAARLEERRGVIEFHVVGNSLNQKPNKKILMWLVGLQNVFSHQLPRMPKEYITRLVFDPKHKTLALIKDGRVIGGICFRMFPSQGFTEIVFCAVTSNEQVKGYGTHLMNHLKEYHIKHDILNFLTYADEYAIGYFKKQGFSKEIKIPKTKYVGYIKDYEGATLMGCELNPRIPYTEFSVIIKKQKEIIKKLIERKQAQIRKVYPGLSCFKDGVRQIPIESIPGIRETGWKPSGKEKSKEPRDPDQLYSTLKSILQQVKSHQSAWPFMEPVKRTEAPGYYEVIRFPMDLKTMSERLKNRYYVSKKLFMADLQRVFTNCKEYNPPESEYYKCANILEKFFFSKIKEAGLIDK
Sequence of Histone acetyltransferase p300 (Homo sapiens) (Q09472 whole entry, the tested form may be a part): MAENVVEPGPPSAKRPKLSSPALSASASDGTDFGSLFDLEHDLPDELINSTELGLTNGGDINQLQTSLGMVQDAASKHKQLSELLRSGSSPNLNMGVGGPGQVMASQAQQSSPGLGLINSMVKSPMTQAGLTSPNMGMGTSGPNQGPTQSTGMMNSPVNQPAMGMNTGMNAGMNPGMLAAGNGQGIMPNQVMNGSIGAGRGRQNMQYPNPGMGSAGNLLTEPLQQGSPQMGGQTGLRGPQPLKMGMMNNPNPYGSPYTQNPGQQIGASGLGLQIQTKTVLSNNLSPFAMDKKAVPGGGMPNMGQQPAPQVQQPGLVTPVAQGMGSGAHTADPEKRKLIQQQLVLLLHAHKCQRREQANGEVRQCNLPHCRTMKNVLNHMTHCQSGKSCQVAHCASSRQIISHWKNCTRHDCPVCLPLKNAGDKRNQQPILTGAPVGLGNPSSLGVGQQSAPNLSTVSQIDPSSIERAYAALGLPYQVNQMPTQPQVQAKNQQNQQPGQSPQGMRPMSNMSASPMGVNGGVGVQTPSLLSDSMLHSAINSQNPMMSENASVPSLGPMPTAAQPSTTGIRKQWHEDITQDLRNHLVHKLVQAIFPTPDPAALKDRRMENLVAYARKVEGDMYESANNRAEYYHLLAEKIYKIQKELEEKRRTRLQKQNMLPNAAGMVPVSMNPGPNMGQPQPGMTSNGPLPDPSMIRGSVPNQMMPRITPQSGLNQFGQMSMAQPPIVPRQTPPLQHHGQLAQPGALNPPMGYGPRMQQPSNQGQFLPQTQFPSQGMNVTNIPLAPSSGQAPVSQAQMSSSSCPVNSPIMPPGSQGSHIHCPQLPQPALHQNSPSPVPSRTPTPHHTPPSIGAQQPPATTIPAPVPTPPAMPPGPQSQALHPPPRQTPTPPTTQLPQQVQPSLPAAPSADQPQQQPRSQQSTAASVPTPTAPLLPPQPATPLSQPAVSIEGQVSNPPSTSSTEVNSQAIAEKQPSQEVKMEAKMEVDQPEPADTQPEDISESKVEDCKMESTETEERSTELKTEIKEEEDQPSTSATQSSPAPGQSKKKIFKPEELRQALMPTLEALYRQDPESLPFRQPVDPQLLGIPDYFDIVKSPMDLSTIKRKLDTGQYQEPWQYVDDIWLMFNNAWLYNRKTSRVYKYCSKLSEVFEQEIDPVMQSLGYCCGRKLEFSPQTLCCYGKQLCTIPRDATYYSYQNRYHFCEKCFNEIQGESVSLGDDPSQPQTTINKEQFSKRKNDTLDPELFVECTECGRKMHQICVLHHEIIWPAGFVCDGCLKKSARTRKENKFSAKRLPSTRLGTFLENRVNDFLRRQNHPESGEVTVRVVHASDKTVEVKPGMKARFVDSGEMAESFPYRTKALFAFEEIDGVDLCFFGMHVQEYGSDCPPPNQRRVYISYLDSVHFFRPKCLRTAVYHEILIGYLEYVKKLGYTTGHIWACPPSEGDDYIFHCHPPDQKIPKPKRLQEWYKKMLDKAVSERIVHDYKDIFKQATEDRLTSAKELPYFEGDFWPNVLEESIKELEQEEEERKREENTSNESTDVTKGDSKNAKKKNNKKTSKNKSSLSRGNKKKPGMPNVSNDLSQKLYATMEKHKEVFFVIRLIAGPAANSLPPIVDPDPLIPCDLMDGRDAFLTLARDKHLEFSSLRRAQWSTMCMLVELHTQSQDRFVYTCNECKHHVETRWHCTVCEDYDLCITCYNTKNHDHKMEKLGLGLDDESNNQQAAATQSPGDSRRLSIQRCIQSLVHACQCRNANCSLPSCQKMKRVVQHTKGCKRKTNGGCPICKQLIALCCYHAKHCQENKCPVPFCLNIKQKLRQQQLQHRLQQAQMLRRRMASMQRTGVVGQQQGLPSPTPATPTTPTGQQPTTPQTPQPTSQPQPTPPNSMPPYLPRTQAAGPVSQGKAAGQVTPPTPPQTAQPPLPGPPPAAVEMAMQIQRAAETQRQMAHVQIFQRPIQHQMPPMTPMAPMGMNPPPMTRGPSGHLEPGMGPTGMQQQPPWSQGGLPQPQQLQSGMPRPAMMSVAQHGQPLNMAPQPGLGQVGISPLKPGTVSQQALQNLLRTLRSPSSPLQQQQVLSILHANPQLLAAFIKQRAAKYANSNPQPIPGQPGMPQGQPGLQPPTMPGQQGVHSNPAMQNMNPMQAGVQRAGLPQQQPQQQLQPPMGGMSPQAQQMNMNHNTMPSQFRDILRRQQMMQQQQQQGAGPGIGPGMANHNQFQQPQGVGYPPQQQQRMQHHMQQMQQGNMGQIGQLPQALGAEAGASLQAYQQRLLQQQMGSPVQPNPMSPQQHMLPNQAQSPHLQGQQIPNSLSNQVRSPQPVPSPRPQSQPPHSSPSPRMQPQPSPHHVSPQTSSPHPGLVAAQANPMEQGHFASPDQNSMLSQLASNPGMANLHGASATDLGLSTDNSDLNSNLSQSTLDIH
Sequence of Histone acetyltransferase GCN5 (Saccharomyces cerevisiae) (Q03330 whole entry, looked up): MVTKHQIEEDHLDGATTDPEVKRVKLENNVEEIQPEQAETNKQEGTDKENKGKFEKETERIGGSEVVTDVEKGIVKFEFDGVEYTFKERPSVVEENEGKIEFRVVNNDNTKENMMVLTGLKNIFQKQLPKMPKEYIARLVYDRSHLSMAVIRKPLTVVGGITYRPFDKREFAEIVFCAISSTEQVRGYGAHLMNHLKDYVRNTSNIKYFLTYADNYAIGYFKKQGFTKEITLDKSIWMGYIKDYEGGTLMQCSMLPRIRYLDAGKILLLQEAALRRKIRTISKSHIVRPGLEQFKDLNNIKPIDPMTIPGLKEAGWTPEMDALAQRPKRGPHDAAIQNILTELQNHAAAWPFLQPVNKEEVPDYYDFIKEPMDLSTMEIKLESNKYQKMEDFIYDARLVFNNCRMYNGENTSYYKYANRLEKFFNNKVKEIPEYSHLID

For `CCC(CC)=NNc1nc(-c2ccc(Cl)cc2)cs1`, the “growth inhibition (GI)” value in the series on Saccharomyces cerevisiae [1] and in the series with Saccharomyces cerevisiae [2] was “Active” each time. For the same molecule, the outcome in the series on Saccharomyces cerevisiae [3] and with Saccharomyces cerevisiae [4] was Active.
Consider `Clc1ccc(-c2csc(NN=C3CCCC3)n2)cc1`, for which the “growth inhibition (GI)” value with Saccharomyces cerevisiae [5], in the series with Saccharomyces cerevisiae [6] and in the series on Saccharomyces cerevisiae [7] was “inactive” each time. Further, the “growth inhibition (GI)” value in the series with Saccharomyces cerevisiae [8] and with Saccharomyces cerevisiae [9] was “Active” throughout. Besides, the result in the series on Saccharomyces cerevisiae [10] and in the series with Saccharomyces cerevisiae [11] was Active.
Take `CC/C(C)=N/Nc1nc(-c2ccc(Cl)cc2)cs1`: the “growth inhibition (GI)” value in the series with Saccharomyces cerevisiae [1] and in the series on Saccharomyces cerevisiae [2] was “Active” in each case. Further, the result in the series on Saccharomyces cerevisiae [3] and in the series on Saccharomyces cerevisiae [4] was Active.
Turning to `C/C(=N/Nc1nc(-c2ccc(Cl)cc2)cs1)c1ccccn1`, the result with Saccharomyces cerevisiae [12] and with Saccharomyces cerevisiae [13] was Active.
Take `CC(C)=NNc1nc(-c2ccc(Cl)cc2)cs1`: the viability at 100 µM in series [14] was 30%. Further, the Activity entry (with HeLa [15]; in series [16]) was “Non-toxic” in each case. In addition, the inhibition result (in the series filed under Homo sapiens [17]; in the series on U-87MG ATCC [18]; in the series on HeLa [19]; in [23]) was “Active” in each case. Besides, the inhibition entry in the series filed under Homo sapiens [20] was “Dose-dependent effect”; in the series on U-87MG ATCC [21] it was “Dose-dependent effect”; with HeLa [22] it was “Dose-dependent effect”; in [28] it was 50%. Besides, the inhibition result in series [24] and in series [25] was “inactive” in each case. Moreover, the “growth inhibition (GI)” value with Saccharomyces cerevisiae [26] and in the series with Saccharomyces cerevisiae [27] was “Dose-dependent effect” throughout. Further, the “growth inhibition (GI)” value with Saccharomyces cerevisiae [1] and with Saccharomyces cerevisiae [2] was “Active” throughout. In addition, the result in the series on Saccharomyces cerevisiae [3] and in the series with Saccharomyces cerevisiae [4] was Active.
Regarding `COc1cc(/C=C/C(=O)CC(=O)/C=C/c2ccc(O)c(OC)c2)ccc1O`, the “growth inhibition (GI)” value with Saccharomyces cerevisiae [29], in the series with Saccharomyces cerevisiae [30] and with Saccharomyces cerevisiae [31] was “inactive” each time. Further, the “growth inhibition (GI)” value in the series with Saccharomyces cerevisiae [32] and in the series with Saccharomyces cerevisiae [33] was “Active” throughout.
